The list is not random: actives were taken first. Their share in the collection is about 12%.
Diaph inh CS: diaphorase inhibition or chemical oxidation counter-screen; diaphorase resazurin-to-resorufin fluorescence, NADH, 16 min; bacterial (C. kluyveri) enzyme, not human; AID 1217; inhibition, % at 20 µM; actives 0.69% (n = 190,000);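 active = primary screen inhibition at 20 µM above a set limit, cut at about 50% in these data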;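 also: plate controls were DMSO with full reaction for no effect and wells lacking NADH for full effect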
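System: Diaphorase enzyme from Clostridium kluyveri | Amount: Enzyme working solution with 0.14 U/mL diaphorase | Benchmarks: No-NADH positive control and DMSO neutral control | Signal: Fluorescence of resorufin formed from resazurin, Ex 544/Em 590 nm | Schedule: 16-min room-temperature incubation before reading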
Lmaj promast: reduces viability of Leishmania major promastigotes. actives 9% (n = 200,000). resazurin fluorescence viability. inhibition, % at 10 µM; in the data active = inhibition above about 50%;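 also: promastigotes grown with compound for 44 hours at 28 °C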
WT yeast gro inh: growth inhibition of WT yeast, mitochondrial fusion screen; mitochondrial fusion phenotypic screen, WT strain; inhibition, % at 10 µM; actives 2.1% (n = 190,000); AID 1362; in the data active = inhibition above about 58%; tested in S. cerevisiae
ROMK mod: human ROMK K+ channel modulation, primary screen; P48048; Tet-inducible ROMK, thallium flux fluorescence; actives lie on both sides; B-score at 10 µM; actives 2% (n = 130,000); AID 1918;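 active = signal ratio slope over the read window, or its plate-corrected B-score, at least 3 SD from the plate mean, either direction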;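 also: B-score of the F/F0 ratio slope over 7 to 12 s after thallium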
Diaph act CS: diaphorase activation or chemical reduction counter-screen; Diaphorase/resazurin coupled assay, resorufin fluorescence, 16 min; hits give high values; 1 = vehicle wells, 0 = NADH-free wells; activation factor at 20 µM; actives 0.005% (n = 190,000); AID 1229;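 active = diaphorase activity raised at least twofold by the compound at 20 µM; inactive = activation factor below 2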
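Material: purified diaphorase enzyme from Clostridium kluyveri; Also added: 0.114 mM NADH and 0.1 mM resazurin, final amounts; Doses: single compound dose of 20 µM, 1% DMSO final; Times: 16 min enzyme reaction, ambient temperature; Detection: resorufin fluorescence, excitation 544 nm, emission 590 nm; Measure: increased resorufin signal from activators or reducing compounds.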
KCC2 mod: KCC2 (human) Cl- transport modulation; Q9H2X9; KCC2 cells, thallium flux FluoZin-2 fluorescence; B-score of Tl+ flux slope (higher = more flux/activation; lower = inhibition) at 10 µM; actives 2.2% (n = 190,000);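 active = thallium flux slope and its plate-corrected score both differing from the plate sample mean at a set confidence after two filtering rounds, in either direction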;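 also: slope of fluorescence scaled to starting intensity during 10 to 20 s after thallium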
Target sequence (Q9H2X9 whole entry, looked up): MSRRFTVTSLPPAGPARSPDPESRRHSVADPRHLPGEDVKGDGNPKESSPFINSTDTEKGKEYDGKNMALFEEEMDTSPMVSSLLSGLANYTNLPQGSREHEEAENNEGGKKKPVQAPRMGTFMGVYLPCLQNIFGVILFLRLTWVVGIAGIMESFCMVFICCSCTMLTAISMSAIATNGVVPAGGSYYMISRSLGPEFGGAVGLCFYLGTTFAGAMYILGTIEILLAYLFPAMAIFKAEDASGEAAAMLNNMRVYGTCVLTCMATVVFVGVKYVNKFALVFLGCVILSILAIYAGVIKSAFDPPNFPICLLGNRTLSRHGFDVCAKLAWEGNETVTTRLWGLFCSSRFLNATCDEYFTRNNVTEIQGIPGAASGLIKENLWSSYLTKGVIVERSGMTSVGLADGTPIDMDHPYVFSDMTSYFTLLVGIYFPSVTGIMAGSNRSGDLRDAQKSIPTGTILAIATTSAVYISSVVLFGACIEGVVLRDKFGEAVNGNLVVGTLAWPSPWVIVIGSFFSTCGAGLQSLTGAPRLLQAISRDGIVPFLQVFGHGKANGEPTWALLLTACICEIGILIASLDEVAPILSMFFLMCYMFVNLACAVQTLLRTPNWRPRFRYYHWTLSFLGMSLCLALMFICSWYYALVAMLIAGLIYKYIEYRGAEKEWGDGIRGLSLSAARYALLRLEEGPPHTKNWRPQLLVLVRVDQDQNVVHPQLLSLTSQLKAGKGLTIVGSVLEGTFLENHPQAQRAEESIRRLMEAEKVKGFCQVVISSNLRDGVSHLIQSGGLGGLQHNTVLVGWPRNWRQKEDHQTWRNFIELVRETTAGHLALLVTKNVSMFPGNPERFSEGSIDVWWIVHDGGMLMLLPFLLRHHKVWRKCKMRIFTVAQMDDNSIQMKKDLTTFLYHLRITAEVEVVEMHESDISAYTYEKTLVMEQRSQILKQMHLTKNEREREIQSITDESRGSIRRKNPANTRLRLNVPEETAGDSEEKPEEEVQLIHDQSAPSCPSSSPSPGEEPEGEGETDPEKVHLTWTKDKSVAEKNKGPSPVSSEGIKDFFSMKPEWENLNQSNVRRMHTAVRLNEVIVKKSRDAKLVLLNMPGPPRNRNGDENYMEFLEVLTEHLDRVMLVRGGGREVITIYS
ROMK hit retest: human ROMK channel modulation, retest confirmation; shares compounds with ROMK mod; ROMK thallium flux, fluorescence ratio; hits give low values; normalized thallium flux (F/F0 slope) at 10 µM; actives 54% (n = 3,000); AID 1917;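 active = Flux at 10 µM at least 3 SD below or above vehicle control mean in one or both replicates; inconclusive = no clear call, values can overlap the other calls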
* marks the source's active call; other numbers are inactive results; i = inactive; ? = inconclusive; nt = no result shown.

SMILES	Diaph inh CS	Lmaj promast	WT yeast gro inh	ROMK mod	Diaph act CS	KCC2 mod	ROMK hit retest
COc1ccc(NC(=S)N2CCN(c3ncccn3)CC2)c(OC)c1	nt	nt	nt	nt	nt	-0.0013	nt
OC1=C(O)c2nc3cc(C(F)(F)F)ccc3nc21	nt	nt	nt	1.1	nt	0.55	nt
CCN(CC)C(=O)CSc1nc2sc(C)c(C)c2c(=O)[nH]1	15	1	15	nt	0.8	-1	0.076
CC(=O)NCCOC(=O)Nc1sc(=S)n(C)c1C	9	-10	-9	0.27	0.9	0.81	nt
Nc1nc(NS(=O)(=O)c2ccc(Cl)cc2)nn1-c1ccccc1	nt	nt	nt	0.017	nt	0.54	nt
Cc1nn(-c2ccccc2)c(Cl)c1C(=O)N(C)c1nc(-c2ccc(F)cc2)cs1	6	16	5	0.73	0.9	0.13	nt
CCCCN(CC)c1nc(N)c(C#N)c(CC#N)c1C#N	4	-6	-3	-3.1*	1	-0.64	0.055*
CCNC(=S)NNC(=O)c1cc(C)on1	15	-5	-5	0.86	0.8	-1.3	nt
O=C(COC(=O)c1cccc(S(=O)(=O)NCc2ccccc2)c1)NCC1CCCO1 (stereo not given)	13	-3	-15	-0.25	0.9	-0.48	nt
CC(C)(C)NCC(O)COc1ccccc1C(=O)CCc1ccccc1 (stereo not given)	3	25	0	-3.9*	1	-0.66	0.05*
COc1cc(/C=C2\C(=N)N3N=CSC3=NC2=O)cc(Br)c1OC(=O)c1ccco1	-5	-4	-14	-10*	1	-2.8	0.032*
c1ccc(Cc2ccc(OCCn3cncn3)cc2)cc1	8	-1	10	nt	0.9	nt	nt
COC(=O)[C@@]1(Cc2ccc(F)cc2)[C@H]2c3cc(C(=O)N(C)C)n(CCc4ccc(OC)c(Br)c4)c3C[C@H]2CN1C(=O)c1ccccc1	26	45	40	-3.8*	0.7	-0.45	0.056*
O=C(N=Nc1c(O)n(Cc2ccccc2)c2ccccc12)c1ccncc1	nt	nt	nt	nt	nt	-1.3	nt
O=C(NCc1ccco1)C1CC(c2ccccc2O)=NO1 (stereo not given)	7	-4	-8	3.6*	0.9	0.46	0.078
Cc1ccc(CNC(=O)CCCCn2c(=O)[nH]c3ccsc3c2=O)cc1	-1	-1	-9	0.93	1	0.34	nt
CCN=C1S/C(=C\c2sccc2C)C(=O)N1CC	11	-2	3	nt	0.9	0	nt
CC(C)C(NS(=O)(=O)c1cccs1)C(=O)N1CCc2ccccc2C1 (stereo not given)	1	-3	5	0.89	1	-0.33	nt
N#Cc1cccc(C(c2nnnn2CCc2ccccc2)N2CCN(C3CCCCC3)CC2)c1 (stereo not given)	7	81*	-2	-3.1*	0.9	nt	0.058*
CC1=CC(C)(C)n2c(O)c(N=N)c3c(C)ccc1c32	nt	nt	nt	nt	nt	1.4	nt
COc1ccc(C2=NN(C(=O)CCC(=O)O)C(c3cccs3)C2)cc1 (stereo not given)	11	-15	-14	-3.5*	0.9	0.29	0.075
Cc1ccc(N=C2NC(=O)/C(=C/c3cn(C)c4ccccc34)S2)cc1C	28	15	45	-3.4*	0.7	-0.56	?
C/C(=N/NC(=O)C1CCN(S(=O)(=O)c2ccc(C)cc2)CC1)c1cccc([N+](=O)[O-])c1	16	45	2	-2.5*	0.8	-0.75	0.076
Cc1nn(C)c(C)c1NC(=O)c1ccc(Cl)cc1	10	-2	3	0.00025	0.9	nt	nt
CC1(C)Oc2ccccc2OC1(O)c1ccc2ccccc2n1 (stereo not given)	6	2	-11	nt	0.9	0.027	0.064*
SMILES	Diaph inh CS	Lmaj promast	WT yeast gro inh	ROMK mod	Diaph act CS	KCC2 mod	ROMK hit retest
C/C(=N\NC(=S)NC1CCCCC1)c1ccccc1	3	5	11	nt	1	4.4	nt
OCC[C@@H]1C[C@@H](O)[C@H](O)[C@]2(CCCCO2)O1	9	-5	0	0.53	0.9	0.42	nt
O=C1CC(/C=C/c2ccc(Cl)cc2)=Nc2ccccc2N1	10	81*	-11	-3.4*	0.9	-0.22	0.059*
O=C(CN1CCN(Cc2ccccc2)CC1)Nc1ccccc1-c1ccccc1	16	2	9	-3.7*	0.8	-0.014	?
CN(C)CCN1CC(O)=C(c2nc3ccccc3s2)C1=N	nt	nt	nt	nt	nt	-1.2	nt
Cc1ccc(CC(=O)NCc2ccc(F)cc2)cc1	8	-5	-3	4.4*	0.9	-0.036	0.094
O=C(O)c1ccc(N2C(=O)c3ccc(C(=O)c4cccc([N+](=O)[O-])c4)cc3C2=O)cc1	2	1	8	2.2*	1	-1.6	0.088
Cc1ccc(N/N=C(/Sc2nnnn2-c2ccccc2)C(=O)c2ccccc2)cc1	15	-1	25	0.75	0.8	1.4	nt
CC(=O)C1=NN(c2ccccc2)C(c2ccc3c(c2)OCO3)N1c1ccccc1 (stereo not given)	23	10	38	-2.3	0.8	-0.061	nt
CN(C)c1cccc(NC(=O)c2ccco2)c1	18	2	-11	2.6*	0.8	0.5	0.077
CCCC(=O)N1CCN(c2ccc(NC(=O)c3ccco3)cc2)CC1	15	2	32	-0.4	0.8	0.7	nt
COc1cccc(NC(=S)N(CCN(C)C)Cc2cccs2)c1	3	-3	-5	-0.51	1	0.8	nt
Cc1cccn2c(=O)c3cc(C#N)c(=NC(=O)c4ccncc4)n(CCCOC(C)C)c3nc12	25	61*	1	-4.3*	0.7	nt	0.049*
CCCc1c(C(=O)NNc2cc(C(F)(F)F)ccc2Cl)cnn1-c1ccccc1	nt	nt	nt	nt	nt	0.67	nt
COc1ccc(C(=O)N2CCOCC2)cc1Br	11	-9	0	nt	0.9	nt	nt
COc1cc(OC)c(S(=O)(=O)NC(C)C)cc1S(=O)(=O)NC(C)C	14	-5	0	0.4	0.9	-0.11	nt
Cc1noc(C)c1COC(=O)c1cc(C)n(-c2ccccc2)c1C	23	79*	25	nt	0.8	0.72	0.088
C[C@@H](C(=O)N1CCN(C(=O)OC(C)(C)C)CC1)n1cc(-c2cn([C@@H](C)C(=O)N3CCN(C(=O)OC(C)(C)C)CC3)nn2)nn1	nt	nt	nt	nt	nt	0.7	nt
CC(=O)Nc1sc(NC(=O)c2ccc(Cl)cc2)nc1-c1cccs1	2	-1	15	0.21	1	-0.15	nt
COc1ccc(Cl)cc1C(=O)Nc1nnn(C)n1	15	-4	-4	nt	0.8	0.87	nt
